In article PMC8296307 (Epilepsy research, 2021):
Read-outs that look alike come from different tables or passages of the source.

Columns and labels:
m5-HT2A [1] = biological target: T1, m5-HT2A (Mus musculus, UniProt P35363); test: Radioligand competition binding, [3H]Ketanserin, m5-HT2A in HEK293 membranes
h5-HT2C-INI [2] = biological target: T2, h5-HT2C-INI (Homo sapiens, UniProt P28335); format: binding; details: [3H]Mesulergine, one-site fit Ki
T2 sequence (P28335 33-458): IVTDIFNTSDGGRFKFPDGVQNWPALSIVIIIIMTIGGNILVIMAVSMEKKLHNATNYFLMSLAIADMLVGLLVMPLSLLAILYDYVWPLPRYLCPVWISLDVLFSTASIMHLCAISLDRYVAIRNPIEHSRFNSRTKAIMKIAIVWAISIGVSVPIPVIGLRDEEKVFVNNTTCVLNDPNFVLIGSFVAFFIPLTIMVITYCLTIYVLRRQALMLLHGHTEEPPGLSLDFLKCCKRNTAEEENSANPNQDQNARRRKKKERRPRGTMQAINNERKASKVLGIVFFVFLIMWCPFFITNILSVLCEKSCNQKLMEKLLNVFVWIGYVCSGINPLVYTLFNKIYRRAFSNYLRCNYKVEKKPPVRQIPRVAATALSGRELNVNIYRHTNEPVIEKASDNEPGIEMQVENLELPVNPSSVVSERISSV

m5-HT2C-VNV [3] = biological target: T3, m5-HT2C-VNV (Mus musculus, UniProt P34968, I157V/I161V); format: binding
T3 sequence (P34968 33-459 I157V/I161V): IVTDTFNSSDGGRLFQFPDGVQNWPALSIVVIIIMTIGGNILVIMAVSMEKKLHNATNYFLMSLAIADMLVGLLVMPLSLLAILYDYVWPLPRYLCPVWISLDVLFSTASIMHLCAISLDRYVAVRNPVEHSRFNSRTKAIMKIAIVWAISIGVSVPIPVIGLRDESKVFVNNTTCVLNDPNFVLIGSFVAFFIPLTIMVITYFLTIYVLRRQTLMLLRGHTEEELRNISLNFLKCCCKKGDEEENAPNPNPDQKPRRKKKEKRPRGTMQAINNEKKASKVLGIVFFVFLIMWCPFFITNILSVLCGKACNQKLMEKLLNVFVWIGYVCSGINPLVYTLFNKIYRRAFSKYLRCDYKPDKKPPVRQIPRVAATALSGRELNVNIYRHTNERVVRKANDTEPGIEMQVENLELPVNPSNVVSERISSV

h5-HT2A = h5-HT2A (Homo sapiens, UniProt P28223); test: 5-HT2AR-mediated phosphoinositide hydrolysis, h5-HT2A in HEK293 cells; format: cell-based; details: relative to 5-HT
m5-HT2A [4] = biological target: T1, m5-HT2A; test: 5-HT2AR-mediated phosphoinositide hydrolysis, m5-HT2A in HEK293 cells; format: cell-based
h5-HT2C-INI [5] = biological target: T2, h5-HT2C-INI; test: 5-HT2CR-mediated phosphoinositide hydrolysis, h5-HT2C-INI in HEK293 cells; format: cell-based; details: for agonist efficacy: relative to 5-HT
m5-HT2C-VNV [6] = biological target: T3, m5-HT2C-VNV; test: 5-HT2CR-mediated phosphoinositide hydrolysis, m5-HT2C-VNV in HEK293 cells; format: cell-based; details: for agonist efficacy: relative to 5-HT
C57BL/6J mice [7] = test: DOI-elicited head-twitch response; format: in vivo, mouse; details: for HTR (mean count): 10-minute session
Procedure, shortened: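 C57BL/6J mice were acclimated to the testing room for ≥60 min. They then received s.c. vehicle (Milli-Q water) or test compound (1, 3 or 5.6 mg/kg), followed 10 min later by s.c. 5-HT2R agonist challenge (1.0 mg/kg). After a further 10 min, mice were placed in the open field for a 10-min session. Head twitches (rapid, discrete head jerks) were counted with a tally counter by an observer blind to treatment.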

[8] = tested on: juvenile Fmr1 knockout mice; details: ref Armstrong et al., 2020; cited from earlier work
[9] = tested on: juvenile Fmr1 knockout mice; test: Audiogenic seizures; format: in vivo, mouse; details: for lethality: vehicle 60%; for seizure prevalence (TCS): vehicle 70%; for mean WRJ duration (± SD): vehicle 10 (±5)
C57BL/6J mice [10] = test: Head-twitch response; format: in vivo, mouse; details: vehicle 2.6
C57BL/6J mice [11] = test: Locomotor activity in open field; format: in vivo, mouse
[12] = steady-state clinical dosing of 10 mg twice daily in monkeys; ref FDA briefing document NDA22529; cited from earlier work
[13] = phosphoinositide hydrolysis, mean
[14] = phosphoinositide hydrolysis, mean (95% CI)
[15] = lorcaserin 5.6 mg/kg with M100907 0.03 mg/kg pretreatment
[16] = 30 mg/kg i.p., 30 min before test

T1 sequence (P35363 whole entry): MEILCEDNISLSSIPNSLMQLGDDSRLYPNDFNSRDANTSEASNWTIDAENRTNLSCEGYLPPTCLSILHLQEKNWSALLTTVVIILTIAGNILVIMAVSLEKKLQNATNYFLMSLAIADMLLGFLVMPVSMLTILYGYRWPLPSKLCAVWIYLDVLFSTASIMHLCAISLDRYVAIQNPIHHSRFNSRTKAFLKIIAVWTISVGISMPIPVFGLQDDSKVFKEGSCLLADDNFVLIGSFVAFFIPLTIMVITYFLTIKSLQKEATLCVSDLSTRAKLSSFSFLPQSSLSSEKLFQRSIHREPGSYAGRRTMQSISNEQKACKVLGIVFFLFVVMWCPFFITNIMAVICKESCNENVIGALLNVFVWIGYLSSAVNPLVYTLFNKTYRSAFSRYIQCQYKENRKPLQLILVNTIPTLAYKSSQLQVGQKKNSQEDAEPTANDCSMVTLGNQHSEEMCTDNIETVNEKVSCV
Chain of h5-HT2A (P28223 whole entry): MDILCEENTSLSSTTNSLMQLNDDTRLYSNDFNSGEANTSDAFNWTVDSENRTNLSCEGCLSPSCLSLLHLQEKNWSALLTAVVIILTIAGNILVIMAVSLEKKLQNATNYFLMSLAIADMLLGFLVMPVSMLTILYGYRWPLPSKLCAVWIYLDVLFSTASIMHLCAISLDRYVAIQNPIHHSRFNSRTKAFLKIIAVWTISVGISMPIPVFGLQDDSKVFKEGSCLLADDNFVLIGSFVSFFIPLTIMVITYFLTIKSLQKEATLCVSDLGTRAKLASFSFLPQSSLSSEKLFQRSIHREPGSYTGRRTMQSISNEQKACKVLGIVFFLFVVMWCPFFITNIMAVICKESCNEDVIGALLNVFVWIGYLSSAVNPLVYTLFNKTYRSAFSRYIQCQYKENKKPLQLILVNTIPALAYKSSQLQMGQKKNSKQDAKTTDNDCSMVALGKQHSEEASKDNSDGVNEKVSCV

SMILES: COc1cc(CC(C)N)c(OC)cc1I (racemic) [DOI, (±)-2,5-dimethoxy-4-iodoamphetamine]
- Ki (m5-HT2A [1]; [3H]Ketanserin, one-site fit Ki, mean): 33 nM
- pKi (95% CI) (m5-HT2A [1]; [3H]Ketanserin, one-site fit Ki, mean (95% CI)): 7.48 (7.54 to 7.42)
- pKi (95% CI) at the high-affinity site (m5-HT2A [1]; two-site fit Ki model): 8.01 (8.70 to 7.64)
- pKi (95% CI) at the low-affinity site (m5-HT2A [1]; two-site fit Ki model): 7.02 (7.32 to 6.30)
- Ki (h5-HT2C-INI [2]; mean): 96 nM
- pKi (95% CI) (h5-HT2C-INI [2]; mean (95% CI)): 7.02 (7.11 to 6.93)
- Ki (m5-HT2C-VNV [3]; [3H]Mesulergine, one-site fit Ki, mean): 65 nM
- pKi (95% CI) (m5-HT2C-VNV [3]; [3H]Mesulergine, one-site fit Ki, mean (95% CI)): 7.19 (7.28 to 7.10)
- agonist efficacy (h5-HT2A): full efficacy h5-HT2AR agonist activity
- EC50 (m5-HT2A [4]; [13]): 1 nM
- pEC50 (95% CI) (m5-HT2A [4]; [14]): 9.00 (9.44 to 8.57)
- agonist efficacy (m5-HT2A [4]; relative to 5-HT): full efficacy m5-HT2AR agonist activity
- EC50 (h5-HT2C-INI [5]; [13]): 4.1 nM
- pEC50 (95% CI) (h5-HT2C-INI [5]; [14]): 8.39 (8.76 to 8.04)
- agonist efficacy (h5-HT2C-INI [5]): full agonists
- EC50 (m5-HT2C-VNV [6]; [13]): 8 nM
- pEC50 (95% CI) (m5-HT2C-VNV [6]; [14]): 8.10 (8.41 to 7.80)
- agonist efficacy (m5-HT2C-VNV [6]): full agonists
- HTR (mean count) (C57BL/6J mice [7]; DOI 1 mg/kg s.c. alone): 37.6
- more HTRs than SB242084 plus lorcaserin (C57BL/6J mice [7]; DOI 1 mg/kg vs SB242084 plus lorcaserin 3 mg/kg): 5 fold

SMILES: CN(C)[C@H]1CCc2c(cccc2-c2ccccc2F)C1 [FPT, (S)-5-(2’-Fluorophenyl)-N,N-dimethyl-1,2,3,4-tetrahydronaphthalen-2-amine]
- prevention of AGSs [8]: completely prevents AGSs

SMILES: O=C(c1ccc(F)cc1)C1CCN(CCn2c(=O)[nH]c3ccccc3c2=O)CC1 [Ketanserin]
- Ki (m5-HT2A [1]; pKi (95% CI), [3H]Ketanserin, one-site fit Ki, mean (95% CI)): 2.69 nM

SMILES: C[C@H]1CNCCc2ccc(Cl)cc21 [Lorcaserin]
- Ki (m5-HT2A [1]; Ki, [3H]Ketanserin, one-site fit Ki, mean): 4460 nM
- Ki (m5-HT2C-VNV [3]): 741 nM
- EC50 (m5-HT2A [4]; EC50, phosphoinositide hydrolysis, mean): 212 nM
- Emax (m5-HT2A [4]; HEK293): 84.6%
- EC50 (m5-HT2A [4]; pEC50 (95% CI), phosphoinositide hydrolysis, mean (95% CI)): 209 nM
- agonist efficacy (h5-HT2C-INI [5]): full agonists
- EC50 (m5-HT2C-VNV [6]): 15.8 nM
- agonist efficacy (m5-HT2C-VNV [6]): full agonists
- lethality ([9]; 1 mg/kg i.p.): 67%
- seizure prevalence (TCS) ([9]; 1 mg/kg i.p.): 83%
- lethality ([9]; 3 mg/kg i.p.): 28%
- seizure prevalence (TCS) ([9]; 3 mg/kg i.p.): 56%
- attenuation of AGS lethality ([9]; 3 mg/kg, relative to vehicle, not significant (P=0.06)): 32%
- attenuation of AGS prevalence ([9]; 3 mg/kg, relative to vehicle, not significant (P=0.5)): 14%
- mean WRJ duration (± SD) ([9]; 5.6 mg/kg alone): 19 (±12) seconds
- lethality ([9]; 5.6 mg/kg i.p.): 78%
- seizure prevalence (TCS) ([9]; 5.6 mg/kg i.p.): 94%
- mean WRJ duration (± SD) ([9]; 5.6 mg/kg in combination with M100907 0.03 mg/kg): 20 (±14) seconds
- mean TCS onset latency (± SD) ([9]; 5.6 mg/kg, vehicle 41 (±8)): 58 (±21) seconds
- lethality ([9]; 10 mg/kg i.p.): 78%
- seizure prevalence (TCS) ([9]; 10 mg/kg i.p.): 89%
- effect on WRJ latency ([9]; 1, 3, 5.6, 10 mg/kg): did not affect WRJ latency
- prevention of AGSs ([9]; 1-10 mg/kg i.p.): ineffective at preventing AGSs
- lethality [9, 15]: 50%
- seizure prevalence (TCS) [9, 15]: 90%
- behaviours observed in treated animals ([9]; some animals that received lorcaserin): purposeless oral movements
- HTR (mean count) (C57BL/6J mice [10]; 3 mg/kg s.c. alone): 4.1
- HTR (mean count) (C57BL/6J mice [10]; lorcaserin 3 mg/kg with SB242084 0.5 mg/kg s.c.): 7
- HTR (mean count) (C57BL/6J mice [10]; lorcaserin 3 mg/kg with SB242084 1 mg/kg s.c.): 6.3
- HTR (mean count) (C57BL/6J mice [7]; lorcaserin 3 mg/kg plus DOI 1 mg/kg): 44.1
- HTR (mean count) (C57BL/6J mice [7]; lorcaserin 5.6 mg/kg plus DOI 1 mg/kg): 44.9
- effect on locomotor activity (C57BL/6J mice [11]; 3 mg/kg s.c. alone, relative to vehicle (P<0.0001)): significantly reduced locomotor activity
- effect on locomotor activity (C57BL/6J mice [11]; lorcaserin 3 mg/kg combined with SB242084 0.5 mg/kg, relative to vehicle (P=0.0003)): significantly enhanced locomotor activity
- brain concentrations [12]: ~ 1.7 μM

SMILES: COc1cccc([C@H](O)C2CCN(CCc3ccc(F)cc3)CC2)c1OC [M100907]
- lethality ([9]; 0.03 mg/kg i.p. alone): 88%
- seizure prevalence (TCS) ([9]; 0.03 mg/kg i.p. alone): 100%

SMILES: Cc1cccc(C#Cc2ccccc2)n1 [MPEP, 2-methyl-6-(phenylethynyl)pyridine]
- lethality [9, 16]: 12%
- seizure prevalence (TCS) [9, 16]: 12%
- mean latency (± SD) to first episode of WRJ ([9]; 30 mg/kg, vehicle 36 (±11)): 160 (±19) seconds

SMILES: CN1C[C@@H](NS(=O)(=O)N(C)C)C[C@@H]2c3cccc4c3c(cn4C)C[C@H]21 [Mesulergine]
- Ki (m5-HT2C-VNV [3]): 3.39 nM

SMILES: Cc1cc2c(cc1Cl)N(C(=O)Nc1ccc(Oc3cccnc3C)nc1)CC2 [SB242084]
- effect on lorcaserin (3 mg/kg) reduced locomotor activity (C57BL/6J mice [11]; SB242084 0.5 mg/kg and 1 mg/kg s.c.): overturned
